Results published in ChEMBL document CHEMBL3351887, “'Click' assembly of glycoclusters and discovery of a trehalose analogue that retards Aβ40 aggregation and inhibits Aβ40-induced neurotoxicity” (Bioorg Med Chem Lett, 2014).

How the values were obtained:
[1] = target: Amyloid-beta precursor protein (Homo sapiens) (UniProt P05067); assay: Inhibition of amyloid beta-40 aggregation (unknown origin) assessed as alpha-helix at 36 uM after 72 hrs by CD spectra analysis (reference value: 11 to 15%); parameters: scale not given: the % may be the effect or the level left
Amyloid-beta precursor protein (Homo sapiens), sequence (P05067 whole entry): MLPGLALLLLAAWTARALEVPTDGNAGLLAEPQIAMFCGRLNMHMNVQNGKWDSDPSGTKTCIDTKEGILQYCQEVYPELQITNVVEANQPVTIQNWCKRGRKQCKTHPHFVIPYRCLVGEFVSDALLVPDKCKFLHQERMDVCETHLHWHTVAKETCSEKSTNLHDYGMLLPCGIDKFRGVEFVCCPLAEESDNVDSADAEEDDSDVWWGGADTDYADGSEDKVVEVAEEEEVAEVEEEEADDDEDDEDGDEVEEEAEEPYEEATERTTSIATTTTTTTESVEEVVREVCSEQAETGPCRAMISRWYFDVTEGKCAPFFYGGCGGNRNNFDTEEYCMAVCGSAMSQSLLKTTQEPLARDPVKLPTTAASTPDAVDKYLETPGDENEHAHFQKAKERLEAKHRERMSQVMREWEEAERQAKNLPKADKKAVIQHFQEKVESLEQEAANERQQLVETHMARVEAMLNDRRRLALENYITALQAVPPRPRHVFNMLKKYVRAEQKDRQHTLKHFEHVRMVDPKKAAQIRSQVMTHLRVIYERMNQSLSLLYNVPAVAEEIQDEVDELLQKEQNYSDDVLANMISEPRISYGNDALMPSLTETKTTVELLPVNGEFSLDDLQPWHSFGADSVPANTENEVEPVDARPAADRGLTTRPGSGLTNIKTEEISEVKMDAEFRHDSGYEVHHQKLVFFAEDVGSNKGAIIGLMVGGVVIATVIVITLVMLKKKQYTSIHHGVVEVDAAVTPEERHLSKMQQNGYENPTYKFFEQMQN
In short: (§1)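 Low-molecular-weight Aβ40 was prepared by dissolving the peptide in dilute aqueous NaOH (pH 10.5–12) and diluting in phosphate buffer (pH 7.4). It was sonicated for 60 s and ultracentrifuged at 80,000 rpm for 90 min at 4 °C, and the supernatant was used. Compound and Aβ40 were incubated quiescently at pH 7.4 and 37 °C at molar ratios 1:5, 1:1 and 5:1. Secondary-structure fractions were read from CD spectra after 72 h.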

[2] = target: Amyloid-beta precursor protein (Homo sapiens) (UniProt P05067); assay: Inhibition of amyloid beta-40 aggregation (unknown origin) assessed as alpha-helix at 180 uM after 72 hrs by CD spectra analysis (reference value: 11 to 15%); parameters: scale not given: the % may be the effect or the level left; in short: as §1
[3] = target: Amyloid-beta precursor protein (Homo sapiens) (UniProt P05067); assay: Inhibition of amyloid beta-40 aggregation (unknown origin) assessed as alpha-helix at 900 uM after 72 hrs by CD spectra analysis (reference value: 11 to 15%); parameters: scale not given: the % may be the effect or the level left; in short: as §1
[4] = target: Amyloid-beta precursor protein (Homo sapiens) (UniProt P05067); assay: Inhibition of amyloid beta-40 aggregation (unknown origin) assessed as beta-sheet at 36 uM after 72 hrs by CD spectra analysis (reference value: 2 to 3%); parameters: scale not given: the % may be the effect or the level left; in short: as §1
[5] = target: Amyloid-beta precursor protein (Homo sapiens) (UniProt P05067); assay: Inhibition of amyloid beta-40 aggregation (unknown origin) assessed as beta-sheet at 180 uM after 72 hrs by CD spectra analysis (reference value: 2 to 3%); parameters: scale not given: the % may be the effect or the level left; in short: as §1
[6] = target: Amyloid-beta precursor protein (Homo sapiens) (UniProt P05067); assay: Inhibition of amyloid beta-40 aggregation (unknown origin) assessed as beta-sheet at 900 uM after 72 hrs by CD spectra analysis (reference value: 2 to 3%); parameters: scale not given: the % may be the effect or the level left; in short: as §1
[7] = target: Amyloid-beta precursor protein (Homo sapiens) (UniProt P05067); assay: Inhibition of amyloid beta-40 aggregation (unknown origin) assessed as beta-turns at 36 uM after 72 hrs by CD spectra analysis (reference value: 0%); parameters: scale not given: the % may be the effect or the level left; in short: as §1
[8] = target: Amyloid-beta precursor protein (Homo sapiens) (UniProt P05067); assay: Inhibition of amyloid beta-40 aggregation (unknown origin) assessed as beta-turns at 180 uM after 72 hrs by CD spectra analysis (reference value: 0%); parameters: scale not given: the % may be the effect or the level left; in short: as §1
[9] = target: Amyloid-beta precursor protein (Homo sapiens) (UniProt P05067); assay: Inhibition of amyloid beta-40 aggregation (unknown origin) assessed as beta-turns at 900 uM after 72 hrs by CD spectra analysis (reference value: 0%); parameters: scale not given: the % may be the effect or the level left; in short: as §1
[10] = target: Amyloid-beta precursor protein (Homo sapiens) (UniProt P05067); assay: Inhibition of amyloid beta-40 aggregation (unknown origin) assessed as unordered at 36 uM after 72 hrs by CD spectra analysis (reference value: 82 to 85%); parameters: scale not given: the % may be the effect or the level left; in short: as §1
[11] = target: Amyloid-beta precursor protein (Homo sapiens) (UniProt P05067); assay: Inhibition of amyloid beta-40 aggregation (unknown origin) assessed as unordered at 180 uM after 72 hrs by CD spectra analysis (reference value: 82 to 85%); parameters: scale not given: the % may be the effect or the level left; in short: as §1
[12] = target: Amyloid-beta precursor protein (Homo sapiens) (UniProt P05067); assay: Inhibition of amyloid beta-40 aggregation (unknown origin) assessed as unordered at 900 uM after 72 hrs by CD spectra analysis (reference value: 82 to 85%); parameters: scale not given: the % may be the effect or the level left; in short: as §1
[13] = Neuroprotective activity in C57BL/6 mouse primary cortical neurons assessed as reduction in amyloid beta-40-induced cell death at 240 uM pre-incubated with amyloid beta-40 for 6 hrs and measured after 48 hrs by trypan blue dye exclusion assay; format: functional, Cerebral cortex neuron; parameters: scale not given: the % may be the effect or the level left
[14] = Neuroprotective activity in C57BL/6 mouse primary cortical neurons assessed as reduction in amyloid beta-40-induced cell death at 600 uM pre-incubated with amyloid beta-40 for 6 hrs and measured after 48 hrs by trypan blue dye exclusion assay; format: functional, Cerebral cortex neuron; parameters: scale not given: the % may be the effect or the level left
[15] = target: Amyloid-beta precursor protein (Homo sapiens) (UniProt P05067); assay: Inhibition of amyloid beta-40 aggregation (unknown origin) assessed as fibril width at 1800 uM for 7 days at pH 7.4 by transmission electron microscopy (reference value: 12.3 +/- 1.2 nanometer)
[16] = Toxicity in C57BL/6 mouse primary cortical neurons assessed as reduction in cell viability at 240 to 600 uM after 48 hrs by trypan blue dye exclusion assay; format: cell-based; details: cerebral cortex neuron
[17] = target: Amyloid-beta precursor protein (Homo sapiens) (UniProt P05067); assay: Inhibition of amyloid beta-40 aggregation (unknown origin) assessed as extension of lag phase of Abeta40 aggregation by ThT fluorescence assay
In short: (§2)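 Monomer-rich Aβ40 (35 µM, supernatant after NaOH dissolution, sonication and ultracentrifugation) was incubated with 10 nM–100 µM compound in 20 mM phosphate buffer pH 7.4 (I 0.15 M), with 20 µM ThT and 0.007% NaN3, quiescent at 37 °C. Fluorescence (ex 440, em 480 nm) was read every 5 min. Lag time came from an empirical sigmoidal nonlinear-regression fit; mean ± SE of four independent experiments.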

[18] = target: Amyloid-beta precursor protein (Homo sapiens) (UniProt P05067); assay: Inhibition of amyloid beta-40 aggregation (unknown origin) assessed as extension of lag phase of Abeta40 aggregation at 100 uM by ThT fluorescence assay; parameters: scale not given: the % may be the effect or the level left; in short: as §2

SMILES | Activity [1] | Activity [2] | Activity [3] | Activity [4] | Activity [5] | Activity [6] | Activity [7] | Activity [8] | Activity [9] | Activity [10] | Activity [11] | Activity [12] | Activity [13] | Activity [14] | Activity [15] | Activity [16] | inhibition [17] | Activity [18]
OC[C@H]1O[C@H](O[C@H]2O[C@H](CO)[C@@H](O)[C@H](O)[C@H]2O)[C@H](O)[C@@H](O)[C@@H]1O [TREHALOSE] | 19% | 26% | 18% | 36% | 36% | 36% | 30% | 33% | 29% | 15% | 5% | 17% | 39% | 55% | 11.8 nm | Non-toxic | – | –
OC[C@H]1O[C@@H](O[C@H]2[C@H](O)[C@@H](O)[C@H](n3cc(COCC(COCc4cn([C@@H]5O[C@H](CO)[C@@H](O[C@@H]6O[C@H](CO)[C@H](O)[C@H](O)[C@H]6O)[C@H](O)[C@H]5O)nn4)(COCc4cn([C@@H]5O[C@H](CO)[C@@H](O[C@@H]6O[C@H](CO)[C@H](O)[C@H](O)[C@H]6O)[C@H](O)[C@H]5O)nn4)COCC(COCc4cn([C@@H]5O[C@H](CO)[C@@H](O[C@@H]6O[C@H](CO)[C@H](O)[C@H](O)[C@H]6O)[C@H](O)[C@H]5O)nn4)(COCc4cn([C@@H]5O[C@H](CO)[C@@H](O[C@@H]6O[C@H](CO)[C@H](O)[C@H](O)[C@H]6O)[C@H](O)[C@H]5O)nn4)COCc4cn([C@@H]5O[C@H](CO)[C@@H](O[C@@H]6O[C@H](CO)[C@H](O)[C@H](O)[C@H]6O)[C@H](O)[C@H]5O)nn4)nn3)O[C@@H]2CO)[C@H](O)[C@@H](O)[C@H]1O | – | – | – | – | – | – | – | – | – | – | – | – | – | – | – | – | Dose-dependent effect | 28%
OC[C@H]1O[C@@H](n2cc(COCC(COCc3cn([C@@H]4O[C@H](CO)[C@H](O)[C@H](O)[C@H]4O)nn3)(COCc3cn([C@@H]4O[C@H](CO)[C@H](O)[C@H](O)[C@H]4O)nn3)COCC(COCc3cn([C@@H]4O[C@H](CO)[C@H](O)[C@H](O)[C@H]4O)nn3)(COCc3cn([C@@H]4O[C@H](CO)[C@H](O)[C@H](O)[C@H]4O)nn3)COCc3cn([C@@H]4O[C@H](CO)[C@H](O)[C@H](O)[C@H]4O)nn3)nn2)[C@H](O)[C@@H](O)[C@H]1O | – | – | – | – | – | – | – | – | – | – | – | – | – | – | – | – | Dose-dependent effect | 28%
